Data taken from ChEMBL document CHEMBL4834470, “Lathyrane Diterpenoids as Novel hPXR Agonists: Isolation, Structural Modification, and Structure-Activity Relationships” (ACS Med Chem Lett, 2021).

Experiments:
HEK-293T = experiment: Cytotoxicity against human HEK293T cells assessed as reduction in cell viability at 10 uM measured after 24 hrs by CCK8 assay; type: cell-based
[1] = molecular target: T1, PXR (NR1I2); CYP3A4 promoter reporter (Homo sapiens, UniProt O75469); experiment: Agonist activity at human PXR transfected in human HEK293T cells co-transfected with CYP3A4-Luc plasmid at 10 uM incubated for 24 hrs by dual-luciferase reporter gene assay relative to control
T1 sequence (O75469 whole entry): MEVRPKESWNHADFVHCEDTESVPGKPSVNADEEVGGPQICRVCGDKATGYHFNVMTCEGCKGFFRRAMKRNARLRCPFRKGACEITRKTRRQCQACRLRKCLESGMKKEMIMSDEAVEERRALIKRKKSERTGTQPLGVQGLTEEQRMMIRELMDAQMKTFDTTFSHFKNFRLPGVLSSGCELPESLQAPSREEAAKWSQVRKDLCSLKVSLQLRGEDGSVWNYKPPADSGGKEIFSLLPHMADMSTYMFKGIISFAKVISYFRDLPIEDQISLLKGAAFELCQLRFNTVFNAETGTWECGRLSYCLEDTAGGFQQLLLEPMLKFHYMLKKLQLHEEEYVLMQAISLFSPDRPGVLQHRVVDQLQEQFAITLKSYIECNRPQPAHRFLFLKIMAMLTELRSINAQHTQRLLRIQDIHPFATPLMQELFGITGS

[2] = molecular target: T2, Nuclear receptor subfamily 1 group I member 2 (Homo sapiens, UniProt O75469); experiment: Agonist activity at PXR in human HepaRG cells assessed as upregulation of CYP2B6 mRNA expression at 10 uM by RT-qPCR analysis; type: cell-based
T2 sequence (O75469 whole entry): T1 sequence (O75469 whole entry)
Summary of the method: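 HepaRG cells exposed to test agents at 10 μM, with rifampicin (10 μM) as reference agonist. CYP2B6 mRNA quantified by RT-qPCR, normalized to β-ACTIN housekeeping gene. Mean ± SD, n = 3.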

Which Activity (HEK-293T) does the source give for `C=C1[C@H](OC(C)=O)C[C@H]2[C@@H](/C=C(\C)C(=O)[C@@]3(O)C[C@H](C)[C@H](OC(C)=O)[C@@H]3[C@H]1OC(C)=O)C2(C)C` here?
Its Activity is “Non-Toxic”.

With `C=C1[C@H](OC(=O)c2cccs2)C[C@H]2[C@@H](/C=C(\C)C(=O)[C@@]3(O)C[C@H](C)[C@H](O)[C@@H]3[C@H]1O)C2(C)C` as the compound, how does the Activity (HEK-293T) read?
The Activity was “Non-Toxic”.

For `C=C1CC[C@H]2[C@@H](C[C@@H](C)C(=O)[C@@]3(OC(C)=O)C[C@H](C)[C@H](OC(=O)c4ccccc4)[C@@H]3[C@H]1OC(C)=O)C2(C)C`, which Activity (HEK-293T) is on record?
The Activity was “Non-Toxic”.

`C=C1[C@H](O)C[C@H]2[C@@H](/C=C(\C)C(=O)[C@@]3(OC(C)=O)C[C@H](C)[C@H](OC(=O)c4ccccc4)[C@@H]3[C@H]1OC(C)=O)C2(C)C` was tested. Which Activity (HEK-293T) did it give?
Its Activity is “Non-Toxic”.

For `CC(=O)O[C@H]1[C@@H](C)[C@H](OC(=O)c2ccccc2)C[C@H]2[C@@H](C[C@@H](C)C(=O)[C@@]3(OC(C)=O)C[C@H](C)[C@H](OC(=O)c4ccccc4)[C@H]13)C2(C)C`, which Activity (HEK-293T) is on record?
The Activity was “Non-Toxic”.

What about the fold induction at 24 h, 10 µM [1] of the same compound?
Its fold induction at 24 h, 10 µM is 3.4.

For `C=C1[C@H](OC(C)=O)C[C@H]2[C@@H](/C=C(\C)C(=O)[C@@]3(O)C[C@H](C)[C@H](O)[C@@H]3[C@H]1O)C2(C)C`, which Activity (HEK-293T) is on record?
The Activity was “Non-Toxic”.

With `C=C1[C@H](OC(=O)c2ccccc2)C[C@H]2[C@@H](/C=C(\C)[C@H](OC(C)=O)[C@@]3(O)C[C@H](C)[C@H](OC(=O)c4ccccc4)[C@@H]3[C@H]1OC(C)=O)C2(C)C` as the compound, how does the Activity (HEK-293T) read?
Its Activity is “Non-Toxic”.

Which Activity (HEK-293T) does the source give for `CC(=O)O[C@@H]1[C@H]2[C@@H](OC(=O)c3ccccc3)[C@@H](C)C[C@]2(OC(C)=O)C(=O)[C@@]2(C)O[C@@H]2[C@@H]2[C@H](C[C@@H](OC(=O)c3ccccc3)[C@]13CO3)C2(C)C` here?
The Activity was “Non-Toxic”.

How did the Activity (HEK-293T) turn out when `CC(=O)OC/C1=C/C[C@H]2[C@@H](/C=C(\C)C(=O)[C@@]3(OC(C)=O)C[C@H](C)[C@H](OC(=O)c4ccccc4)[C@@H]3[C@H]1OC(C)=O)C2(C)C` was run?
The Activity was “Non-Toxic”.

With `C=C1C(=O)C[C@H]2[C@@H](/C=C(\C)C(=O)[C@@]3(OC(C)=O)C[C@H](C)[C@H](OC(=O)c4ccccc4)[C@@H]3[C@H]1OC(C)=O)C2(C)C` as the compound, how does the Activity (HEK-293T) read?
Its Activity is “Toxic”.

Which Activity (HEK-293T) does the source give for `C=C1[C@H](OC(=O)c2ccccc2)C[C@H]2[C@@H](/C=C(\C)C(=O)[C@@]3(O)C[C@H](C)[C@H](O)[C@@H]3[C@H]1OC(=O)c1ccccc1)C2(C)C` here?
Its Activity is “Non-Toxic”.

For `C=C1[C@H](OC(=O)c2ccccc2)C[C@H]2[C@@H](/C=C(\C)C(=O)[C@@]3(O)C[C@H](C)[C@H](OC(=O)c4ccccc4)[C@@H]3[C@H]1OC(C)=O)C2(C)C`, which Activity (HEK-293T) is on record?
The Activity was “Non-Toxic”.

Which Activity (HEK-293T) does the source give for `C=C1CC[C@H]2[C@@H](/C=C(\C)C(=O)[C@@]3(O)C[C@H](C)[C@H](O)[C@@H]3[C@H]1O)C2(C)C` here?
Its Activity is “Non-Toxic”.

Which Activity (HEK-293T) does the source give for `C/C1=C\[C@@H]2[C@H](CC(=O)/C(COC(=O)c3ccccc3)=C/[C@H]3[C@@H](O)[C@@H](C)C[C@]3(O)C1=O)C2(C)C` here?
The Activity was “Non-Toxic”.

Which results are given for `C=C1[C@H](OC(=O)c2cccnc2)C[C@H]2[C@@H](/C=C(\C)C(=O)[C@@]3(OC(C)=O)C[C@H](C)[C@H](OC(=O)c4ccccc4)[C@@H]3[C@H]1OC(C)=O)C2(C)C`?
Activity (HEK-293T): Non-Toxic; Activity [2]: Active; fold induction at 24 h, 10 µM [1]: 6.9

Which Activity (HEK-293T) does the source give for `C=C1[C@H](OC(=O)c2ccccc2)C[C@H]2[C@@H](/C=C(\C)C(=O)[C@@]3(OC(C)=O)C[C@H](C)[C@H](OC(=O)c4ccccc4)[C@@H]3[C@H]1OC(C)=O)C2(C)C` here?
Its Activity is “Non-Toxic”.

`C=C(C)[C@@H]1/C=C/C(C)=C\[C@@]2(O)C[C@H](C)[C@H](OC(=O)c3ccccc3)[C@@H]2[C@@H](OC(C)=O)C(=C)CC1` was tested. Which Activity (HEK-293T) did it give?
Its Activity is “Non-Toxic”.

How did the Activity (HEK-293T) turn out when `C=C1[C@H](OC(=O)c2ccccc2)C[C@H]2[C@@H]([C@H]3O[C@]3(C)C(=O)[C@@]3(OC(C)=O)C[C@H](C)[C@H](OC(=O)c4ccccc4)[C@@H]3[C@H]1OC(C)=O)C2(C)C` was run?
Its Activity is “Non-Toxic”.

Which Activity (HEK-293T) does the source give for `C=C1CC[C@H]2[C@@H](/C=C(\C)C(=O)[C@@]3(OC(C)=O)C[C@H](C)[C@H](OC(=O)c4cccnc4)[C@@H]3[C@H]1OC(C)=O)C2(C)C` here?
Its Activity is “Non-Toxic”.

`C=C1CC[C@H]2[C@@H]([C@@H]3O[C@]4(C=C3C)C[C@H](C)[C@H](OC(=O)c3ccccc3)[C@@H]4[C@H]1OC(C)=O)C2(C)C` was tested. Which Activity (HEK-293T) did it give?
Its Activity is “Non-Toxic”.

Which Activity (HEK-293T) does the source give for `C=C1CC[C@H](C(C)(C)OC)/C=C/C(C)=C\[C@@]2(O)C[C@H](C)[C@H](OC(=O)c3ccccc3)[C@@H]2[C@H]1OC(C)=O` here?
Its Activity is “Non-Toxic”.

Which Activity (HEK-293T) does the source give for `C=C1CC[C@H](C(C)(C)O)/C=C/C(C)=C\[C@@]2(O)C[C@H](C)[C@H](OC(=O)c3ccccc3)[C@@H]2[C@H]1OC(C)=O` here?
The Activity was “Non-Toxic”.

Which Activity (HEK-293T) does the source give for `C=C1CC[C@H]2[C@@H](/C=C(\C)C(=O)[C@@]3(OC(C)=O)C[C@H](C)[C@H](OC(=O)/C=C/c4ccccc4)[C@@H]3[C@H]1OC(C)=O)C2(C)C` here?
The Activity was “Non-Toxic”.

`C=C1[C@H](O)C[C@H]2[C@@H](/C=C(\C)C(=O)[C@@]3(O)C[C@H](C)[C@H](O)[C@@H]3[C@H]1O)C2(C)C` was tested. Which Activity (HEK-293T) did it give?
Its Activity is “Non-Toxic”.

With `C=C1CC[C@H]2[C@@H](/C=C(\C)C(=O)[C@@]3(O)C[C@H](C)[C@H](O)[C@@H]3C1=O)C2(C)C` as the compound, how does the Activity (HEK-293T) read?
The Activity was “Toxic”.

How did the Activity (HEK-293T) turn out when `CC(=O)O[C@]12C[C@H](C)[C@H](OC(=O)c3ccccc3)[C@@H]1/C=C(\CO)C(=O)C[C@H]1[C@@H](/C=C(\C)C2=O)C1(C)C` was run?
The Activity was “Non-Toxic”.

`C=C1CC[C@H]2[C@@H](/C=C(\C)C(=O)[C@@]3(OC(C)=O)C[C@H](C)[C@H](OC(=O)/C=C/c4ccccc4)[C@@H]3[C@H]1O)C2(C)C` was tested. Which Activity (HEK-293T) did it give?
Its Activity is “Toxic”.

Which results are given for `CC(=O)O[C@@H]1[C@H]2[C@@H](OC(=O)c3ccccc3)[C@@H](C)C[C@]2(OC(C)=O)C(=O)/C(C)=C/[C@@H]2[C@H](CC[C@H]1C)C2(C)C`?
Activity (HEK-293T): Non-Toxic; fold induction at 24 h, 10 µM [1]: 4.9

With `CC(=O)OC/C1=C/C[C@H]2[C@@H](/C=C(\C)C(=O)[C@@]3(O)C[C@H](C)[C@H](OC(C)=O)[C@@H]3[C@H]1OC(C)=O)C2(C)C` as the compound, how does the Activity (HEK-293T) read?
Its Activity is “Non-Toxic”.

How did the Activity (HEK-293T) turn out when `C=C1CC[C@H]2[C@@H](/C=C(\C)C(=O)[C@@]3(OC(C)=O)C[C@H](C)[C@H](OC(=O)c4ccccc4)[C@@H]3[C@H]1OC(C)=O)C2(C)C` was run?
Its Activity is “Non-Toxic”.

Which Activity (HEK-293T) does the source give for `CC(=O)O[C@]12C[C@H](C)[C@H](OC(=O)c3cccnc3)[C@@H]1[C@H]1O[C@@]1(C)CC[C@H]1[C@@H](/C=C(\C)C2=O)C1(C)C` here?
Its Activity is “Non-Toxic”.

How did the Activity (HEK-293T) turn out when `C=C1[C@H](OC(=O)c2ccco2)C[C@H]2[C@@H](/C=C(\C)C(=O)[C@@]3(O)C[C@H](C)[C@H](O)[C@@H]3[C@H]1O)C2(C)C` was run?
The Activity was “Non-Toxic”.

With `C=C1CC[C@H]2[C@@H](/C=C(\C)C(=O)[C@@]3(OC(C)=O)C[C@H](C)[C@H](O)[C@@H]3[C@H]1OC(=O)/C=C/c1ccccc1)C2(C)C` as the compound, how does the Activity (HEK-293T) read?
The Activity was “Toxic”.
